rCAG binder: binders of r(CAG) RNA repeats, primary screen, biochemical, fluorescence. inhibition, % at 3 µM. r(CAG) RNA repeat, TO-PRO-1 dye displacement fluorescence. 370,000 compounds, 1.3% hits;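 active = inhibition above the plate cutoff, the mean of all test compounds on that plate plus 3 SD, cut at about 35% in these data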;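 note: higher means more dye released from RNA so lower well fluorescence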
ABHD4 inh: ABHD4 inhibitors, primary screen, biochemical, fluorescence polarization, mouse. (Lyso)-N-acylphosphatidylethanolamine lipase (Mus musculus), Q8VD66. purified mABHD4, FP-Rh probe fluorescence polarization. inhibition, % at 8.92 µM. 370,000 compounds, 0.54% hits;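 active = inhibition exceeding the mean over every tested compound plus 3 SD, cut at about 30% in these data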
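Material: mouse ABHD4 enzyme, wild type; Benchmarks: S159A mutant high control, sample median low control; Buffer or medium: HEPES pH 7.0, NaCl, Pluronic buffer; Signal: fluorescence polarization; Read-out: percent inhibition of probe binding, normalized to plate controls; Timing: pre-incubation 45 min, probe exposure 60 min, at 25 °C; Dosing: 8.92 µM, single dose.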
HTRA1 inhibitor: HTRA1 serine protease inhibitors, primary screen, biochemical, fluorescence polarization, HTS; Q92743; recombinant HTRA1, FP-rhodamine activity-based probe; inhibition, % at 5.96 µM; 340,000 compounds, 0.5% hits; in the data active = inhibition above about 36%
Target sequence (Q92743 whole entry, looked up): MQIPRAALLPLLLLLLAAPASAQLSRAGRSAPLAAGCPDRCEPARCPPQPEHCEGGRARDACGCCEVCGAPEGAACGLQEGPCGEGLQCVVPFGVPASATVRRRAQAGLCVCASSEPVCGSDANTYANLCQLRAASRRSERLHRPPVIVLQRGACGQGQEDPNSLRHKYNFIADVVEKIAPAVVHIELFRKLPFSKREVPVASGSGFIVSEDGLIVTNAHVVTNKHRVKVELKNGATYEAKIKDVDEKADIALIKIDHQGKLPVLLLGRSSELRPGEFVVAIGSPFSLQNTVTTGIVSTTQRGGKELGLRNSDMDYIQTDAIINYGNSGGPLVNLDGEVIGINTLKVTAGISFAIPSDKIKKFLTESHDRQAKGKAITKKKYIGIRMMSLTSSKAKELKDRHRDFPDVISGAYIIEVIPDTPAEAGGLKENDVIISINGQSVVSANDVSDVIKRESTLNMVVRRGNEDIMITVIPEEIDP
TCR-CD3 inh: inhibitors of human TCR-CD3 interaction, primary screen, biochemical, fluorescence, TAMRA-labeled TCR probe. T-cell receptor (TCR). inhibition, % at 9.4 µM. 360,000 compounds, 0.37% hits. AID 651800, 2012; in the data active = inhibition above about 19%;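 note: recombinant mutant TCR 2C K166C tagged with TAMRA read by polarization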
SIAE primary: human SIAE inhibitors, primary screen, biochemical, fluorescence polarization, FP-Rh probe, 1536-well HTS | Sialate O-acetylesterase (Homo sapiens), Q9HAT2 | SIAE FP-Rh probe binding | inhibition, % at 9.66 µM | 370,000 compounds, 0.69% hits | AID 1053197, 2014;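 active = inhibition above a cutoff: mean of compounds within the control limits plus 3 SD of those, cut at about 17% in these data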
ABHD4 confirm: ABHD4 inhibitors, retest, confirmation, biochemical, fluorescence polarization, mouse; shares compounds with ABHD4 inh; purified mABHD4, FP-Rh probe fluorescence polarization; inhibition, % at 8.92 µM; 1,800 compounds, 55% hits; AID 720658, 2013;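 active = mean inhibition across replicates above the hit cutoff set in the primary screen, cut at about 30% in these data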
SIAE confirm: human SIAE inhibitors, retest, confirmation, biochemical, fluorescence polarization, FP-Rh probe, triplicate; shares compounds with SIAE primary; SIAE FP-Rh activity-based probe; inhibition, % at 9.66 µM; 2,300 compounds, 13% hits; AID 1117263, 2014;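 active = mean inhibition of the replicates above the hit cutoff set in the primary screen, cut at about 17% in these data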;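 note: inhibitors lower polarization as more probe stays unbound to SIAE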
Numbers stand for hits; . = inactive; / = no result shown. The list is not random: actives were taken first. Their share in the collection is about 2.5%.

SMILES	rCAG binder	ABHD4 inh	HTRA1 inhibitor	TCR-CD3 inh	SIAE primary	SIAE confirm	others
O=C(COc1ccc(S(=O)(=O)N2CCCCC2)cc1)N1CCOCC1	.	.	.	.	.	/
COc1cc(/C=N/Nc2ccc(C(F)(F)F)cn2)cc(OC)c1O	.	.	.	.	18	.
O=C(CN(c1ccccc1)S(=O)(=O)c1ccccc1)N1CCOCC1	.	.	.	.	.	/
CCOc1ccc(/C=C2\SC(=S)NC2=O)cc1OC	.	.	.	.	.	/
COc1ccc(S(=O)(=O)N2CCC(C(=O)NCCN3CCOCC3)CC2)cc1C	.	.	.	.	.	/
Brc1ccc(-c2ccc(/C=N/Nc3nc4ccccc4[nH]3)o2)cc1	.	32	.	.	19	34	ABHD4 confirm=59
Cc1ccc(-c2ccc(C3C(C#N)=C(N)Oc4n[nH]c(C)c43)o2)cc1 (centres undefined)	.	.	.	.	.	/
CCC(C)n1c(-c2cccs2)nc2nc3ccccc3nc21 (centres undefined)	.	.	.	.	.	/
CN(C(=S)NC(=O)C12CC3CC(CC(C3)C1)C2)c1ccc(O)cc1	.	41	.	.	18	.	ABHD4 confirm=.
CCc1ccccc1NC(=S)N(Cc1ccc(C(=O)O)cc1)Cc1ccc(OC)c(OC)c1	.	.	.	.	.	/
[O-][n+]1c2c(c3c4non(O)c4ccc31)CCCC2	.	35	.	.	31	28	ABHD4 confirm=.
O=C(O)c1cc(-c2ccc(/C=N/Nc3ccc([N+](=O)[O-])cn3)o2)ccc1Cl	.	.	.	.	.	/
COc1ccc(NC(=O)CSc2nnc(-c3ccccc3C)n2N)cc1	.	.	.	.	.	/
CCOc1ccc(CCNS(=O)(=O)c2cccc3nsnc23)cc1OCC	.	.	.	.	17	.
COc1ccc(C(=O)c2[nH]c(N)c(C(=O)NCCc3c[nH]c4ccccc34)c2-c2ccc(Cl)c(F)c2)cc1	.	34	/	.	21	.	ABHD4 confirm=37
O=C(NC(=S)N(Cc1ccccc1)Cc1ccccc1)c1ccccc1F	.	.	.	.	79	.
Cc1c(-n2c(SCC(=O)N(C)C3CCS(=O)(=O)C3)nc3ccccc3c2=O)c(=O)n(-c2ccccc2)n1C (centres undefined)	.	.	.	.	.	/
COc1cc(S(=O)(=O)NCc2ccccc2)ccc1F	.	.	.	.	19	.
CCN(C(=O)COC(=O)c1ccccc1Nc1cccc(C)c1C)C1CCS(=O)(=O)C1 (centres undefined)	.	.	.	.	.	/
CCOC(=O)c1sc(Nc2nc3ccc(OC)cc3s2)cc1C	.	.	.	.	34.5	.
Nc1[nH]c(C(=O)c2ccc(Br)cc2)c(-c2ccc(Cl)cc2[N+](=O)[O-])c1C(=O)NCCc1c[nH]c2ccccc12	.	40	/	.	20	.	ABHD4 confirm=.
CC(CNC(=O)CN1C(=O)NC2(CCOc3ccccc32)C1=O)c1ccccc1 (centres undefined)	.	.	.	.	82	.
Cc1noc(C)c1S(=O)(=O)Nc1ccccc1Cl	.	.	.	.	.	/
CC(=O)NCCC(=O)Nc1cc(S(=O)(=O)N2CCOCC2)ccc1Oc1ccccc1	.	.	.	.	.	/
CCc1nc2ccc(C(=O)Nc3cc(-c4ccccc4)ccc3OC)cn2c1N(C)Cc1ccc(Cl)cc1	.	.	/	.	.	/
SMILES	rCAG binder	ABHD4 inh	HTRA1 inhibitor	TCR-CD3 inh	SIAE primary	SIAE confirm	others
CC(C)N1C(=O)CC(Nc2ccc(N3CCOCC3)cc2)C1=O (centres undefined)	.	33	.	.	21	.	ABHD4 confirm=42
Fc1cc(F)c2nc(Nc3nc4cc5c(cc4s3)OCO5)sc2c1	.	.	.	.	25	85
O=C(COC(=O)c1ccc[nH]c1=O)Nc1ccc(S(=O)(=O)N2CCCC2)cc1	.	.	.	.	.	/
COc1ccc(C=C2OC(=O)C(C(C)=O)=C2O)cc1	.	.	.	.	.	/
COc1ccccc1-n1nnnc1SCC(=O)NC1CCCC1	.	.	.	.	.	/
Cc1[nH]c(C)c(S(=O)(=O)NCc2ccco2)c1C(=O)N1CCCCC1	.	.	.	.	19	.
Cc1cccc(C=Nc2ccc3c4c(cccc24)CC3)c1O	.	34	.	.	21	.	ABHD4 confirm=.
CCCc1cc(=O)oc2c(CN3CCCC3)c(O)c(Cl)cc12	.	.	.	.	20	.
CCOC(=O)C1=CCN(S(=O)(=O)c2ccc(F)cc2)C1c1cccc(Cl)c1 (centres undefined)	.	.	/	.	.	/
CCCCCCn1c(=O)[nH]c2nc3cc(N)ccc3nc2c1=O	.	50	/	.	18	.	ABHD4 confirm=40
O=C(CSc1nnc2ccccn12)NC(=O)c1ccccc1	.	.	.	.	17	.
O=C(c1ccc(Cl)cc1)N1CCC2CC1c1cc(-c3ccccc3)ccc12 (centres undefined)	.	.	.	.	21	.
O=C(NNc1ccccc1[N+](=O)[O-])Nc1ccc(Cl)c(Cl)c1	.	.	.	.	.	/
CC1=CC(c2ccccc2)=NS(=O)(=O)N1	.	.	.	.	.	/
O=[N+]([O-])c1cccc(C=NNc2ccc3ccccc3n2)c1O	.	37	.	.	17	.	ABHD4 confirm=37
Cn1cc(/C=N\NC(=O)C2COc3ccccc3O2)c2ccccc21 (centres undefined)	.	.	/	.	20	.
NC(=O)c1sc2nc(-c3cccnc3)ccc2c1N	.	.	/	.	.	/
O=C(CSc1nnc2ccccn12)NC(=O)NC1CCCC1	.	.	.	.	.	/
Nc1ccc(N=Nc2ccccc2)cc1[N+](=O)[O-]	.	.	.	.	18.3	.
CC(=O)Nc1ccc(N/C=C/C(=O)c2ccc(Cl)cc2)cc1	.	.	.	.	19	.
O=C(NCc1ccccc1Br)c1cccc2c1C(=O)c1ccc(-c3ccc(OC(F)(F)F)cc3)cc1S2(=O)=O	/	/	.	/	/	/
O=C(c1cn(Cc2ccccc2)nc1-c1ccc(Cl)cc1)N1CCN(c2ccccn2)CC1	.	.	.	.	.	/
Cc1cc(C)c2[nH]c(C(=O)Nc3ccc4c(c3)OCO4)cc2c1	.	.	.	.	18	.
COc1cc(C(=O)NCCCc2nc3ccccc3n2Cc2cc(C)ccc2C)cc(OC)c1OC	.	.	.	.	.	/
O=C(Nc1ccc(Br)cc1Br)Nc1cccc2[nH]c([C@@H]3O[C@H](CO)[C@@H](O)[C@H](O)[C@H]3O)nc12	.	.	/	.	19	.
O=C1Nc2ccccc2C1=Nc1ccc2[nH]c3ccccc3c2c1	.	.	.	.	17	.

Screens as filed in PubChem.
